According to ChEMBL document CHEMBL1687915, “Synthesis and biological evaluation of analogues of AKT (protein kinase B) inhibitor-IV” (J Med Chem, 2011):
pIC50: −log10 of the molar value. Calls of active or inactive are those of the source. The rule behind the calls is not given here.

What was measured:
[1] = system: HeLa; assay: Cytotoxicity in human HeLa cells assessed as luciferase activity after 24 hrs by CellTiter-Glo luminescent cell viability assay; format: functional, cell-based; settings: for pIC50: Homo sapiens, HeLa, 24 h, read-out: IC50; for IC50: hela
In short: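 Viability of HeLa cells measured after 24 h of compound exposure by cellular ATP (firefly luciferase, CellTiter-Glo) over a dose-response range. IC50 derived from the curves, triplicate or more.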

[2] = Cytotoxicity in human NHBE cells assessed as luciferase activity after 40 hrs by CellTiter-Glo luminescent cell viability assay; format: cell-based; settings: for pIC50: Homo sapiens, NHBE, 40 h, read-out: IC50; for IC50: nhbe
In short: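 NHBE cells (passage 2, 2×10⁴ cells/cm²) grown on collagen-coated Transwell inserts, submerged for 5–7 days, then at air-liquid interface for a further 28 days (35 days total). Exposed to compound over a dose range, then viability read after 40 h as cellular ATP by CellTiter-Glo firefly luciferase. Triplicate or more.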

[3] = Antiviral activity against Parainfluenza virus 5 expressing renilla luciferase infected in HeLa cells assessed as inhibition viral replication by luciferase based reporter gene assay; format: functional, cell-based; settings: for pIC50: Mammalian orthorubulavirus 5, HeLa, read-out: IC50; for IC50: hela
In short: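 HeLa cells infected with 1 MOI of recombinant PIV5 carrying renilla luciferase between the HN and L genes, then incubated with compound. Cells harvested 1 day post infection and assayed for renilla luciferase. Screened first as singletons at 1 μM, then at 0.5 μM. IC50 taken from dose-response curves, at least triplicate.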

[4] = system: Mycolicibacterium fortuitum; assay: Antibacterial activity against 0.5 uM compound pretreated Mycobacterium fortuitum infected in human HeLa cells assessed as inhibition of bacterial replication; format: functional, organism-based
In short: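 HeLa cells seeded at 5×10^5/well in EMEM with 10% FBS overnight, 37 °C, 5% CO₂. Washed free of antibiotics, then infected with washed M. fortuitum in uptake buffer at MOI 5 for 24 h. After a warm DMEM wash, compound added at 0.5 μM in HeLa medium, with Triton X-100 (1%) and 0.1% DMSO controls. After 24 h more, cells lysed and plated for CFU on 7H11 agar. At least triplicate.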

[5] = Inhibition of AKT -mediated FOXO1a nuclear export in human 786-O cells; format: cell-based
[6] = Antiproliferative activity against human 786-O cells; format: functional, cell-based; settings: 786-0

Compound | pIC50 [1] | IC50 [1] | pIC50 [2] | IC50 [2] | pIC50 [3] | IC50 [3] | Activity [4] | pIC50 [5] | pIC50 [6]
CN(/C=C/c1n(-c2ccccc2)c2ccc(-c3nc4ccccc4s3)cc2[n+]1CCc1ccccc1)c1ccccc1.[I-] | 6.21 | Dose-dependent effect | 5.30 | Dose-dependent effect | 6.23 | Dose-dependent effect | inactive | – | –
CCCCCCCCCCCC[n+]1c(/C=C/N(C)c2ccccc2)n(-c2ccccc2)c2ccc(-c3nc4ccccc4s3)cc21.[I-] | 6.36 | Dose-dependent effect | < 5.30 | Dose-dependent effect | 6.60 | Dose-dependent effect | inactive | – | –
CC[n+]1c(/C=C/N(C)c2ccccc2)n(-c2ccccc2)c2ccc(-c3nc4ccccc4s3)cc21 | 6.17 | Dose-dependent effect | 5.50 | Dose-dependent effect | 6.28 | Dose-dependent effect | inactive | 6.20 | > 5.90
CCCCCC[n+]1c(/C=C/N(C)c2ccccc2)n(-c2ccccc2)c2ccc(-c3nc4ccccc4s3)cc21.[I-] | 6.38 | Dose-dependent effect | < 5.30 | Dose-dependent effect | 6.39 | Dose-dependent effect | inactive | – | –
